# Screening data deposited in PubChem BioAssay by The Scripps Research Institute Molecular Screening Center.
# The list is not random: actives were taken first. Their share in the collection is about 4.6%.
# TAAR1 ag = agonists of human TAAR1; Q96RJ0; CHO RD-HGA16 TAAR1, Fluo-8 calcium fluorescence; vehicle wells 0%, saturating PEA agonist 100%; AID 624467; 0.99% of 360,000 active; activation, % at 3 µM;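 active means activation above the mean activation of all test compounds in the run plus 3 SD, cut at about 38% in these data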
#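 Assay system – CHO-derived RD-HGA16 cells with stable Gα16 and human TAAR1 · Compound dosing – one-point dosing at 3 µM (nominal) · Incubation – 17-24 h seeding, 75 min 37 °C dye, 30 min RT · Measured by – kinetic Fluo-8 calcium fluorescence · Control set – DMSO vehicle as 0%, PEA at EC100 as 100% · Repeats – single well for each compound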
# OX1R antag-1 = human HCRTR1 antagonism; O43613; CHO/OX1R cells, Fluo-8 calcium fluorescence, orexin A; inhibition, % at 5 µM; 0.43% of 330,000 active;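 active means inhibition above its plate's threshold, mean inhibition of all tested compounds on the plate plus 3 SD, cut at about 37% in these data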
# OX1R antag-2 = OX1R (human) antagonism | O43613 | OX1R-expressing cells, FRET antagonist read-out | inhibition, % at 6.6 µM | 1.8% of 330,000 active | AID 485270; in the data active means inhibition mostly above about 38%, no sharp cut-off; inactive means mostly below about 40%
# GPR7 antag = antagonists of human GPR7 (neuropeptides B/W receptor 1); P48145; GPR7-expressing cells, fluorescence antagonist assay; inhibition, % at 4.4 µM; 1.1% of 290,000 active; in the data active means inhibition above about 16%, passing the limit was not always enough;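 further: cells stimulated with the agonist NPW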
# Target sequence (P48145 whole entry, looked up): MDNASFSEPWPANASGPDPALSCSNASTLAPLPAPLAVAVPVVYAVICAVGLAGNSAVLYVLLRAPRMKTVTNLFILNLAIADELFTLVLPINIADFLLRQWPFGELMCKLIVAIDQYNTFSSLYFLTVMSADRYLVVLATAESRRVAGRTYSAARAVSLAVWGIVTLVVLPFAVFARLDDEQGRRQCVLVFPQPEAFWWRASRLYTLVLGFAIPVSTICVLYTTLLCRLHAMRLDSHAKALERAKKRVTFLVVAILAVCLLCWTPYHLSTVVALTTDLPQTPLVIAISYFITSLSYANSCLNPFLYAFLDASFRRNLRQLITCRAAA
# CHO parental Ca = signal in parental CHO cells, OX1R antagonist counter-screen. parental CHO-K1, ATP-induced calcium, Fluo-8 fluorescence. AID 463079. 0.63% of 330,000 active. inhibition, % at 5.6 µM;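 active means inhibition above that plate's mean sample inhibition plus 3 SD, cut at about 26% in these data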
#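 Material: Parental CHO cells | Reagent: ATP | Compound dosing: Single nominal dose of 5.6 µM per compound | Detection: Intracellular calcium via Fluo-8 no-wash fluorescent dye | Read-out: % inhibition of ATP-induced calcium mobilization | Benchmarks: Low control ATP plus DMSO, high control DMSO only | Replicates: Singlicate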
# TAAR1 antagonist = antagonists of human TAAR1; 1.5% of 360,000 active; inhibition, % at 3 µM; CHO RD-HGA16 TAAR1, Fluo-8 calcium fluorescence, antagonist;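 active means inhibition above a per-plate cutoff, the mean inhibition of test compounds on that plate plus 3 SD, cut at about 49% in these data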
#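 System: CHO RD-HGA16 cells bearing hTAAR1. Reagent: EC80 β-phenethylamine stimulus. Schedule: seeding 17-24 h prior, 75-min 37 °C, 30-min RT dye loading. Signal: Fluo-8 intracellular calcium dye fluorescence, real-time kinetic reads. Read-out: % inhibition from peak post-agonist over basal fluorescence ratio. Benchmarks: vehicle wells and EC80 agonist wells. Replicates: n of 1.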
# Hits are given with their value; 0 = inactive; - = not tested or not shown.
SMILES,TAAR1 ag,OX1R antag-1,OX1R antag-2,GPR7 antag,CHO parental Ca,TAAR1 antagonist
Cn1c(N=Nc2ccccc2)nc2ccccc21,0,0,64,0,0,0
C=CCn1c(-c2cccs2)nc2nc3ccccc3nc21,0,0,72.4,0,0,0
CC(=O)Nc1ccc(S(=O)(=O)NNC(=O)c2ccc([N+](=O)[O-])cc2)cc1,0,0,0,0,0,0
N#Cc1cc([N+](=O)[O-])ccc1NC(=O)COC(=O)C12CC3CC(CC(C3)C1)C2,-,0,0,0,0,-
CCOC(=O)c1cnc2sc3c(n2c1=O)CCCC3,0,0,0,0,43,0
O=C(Nc1ccccc1)Nc1ccc(Cl)c(S(=O)(=O)N2CCOCC2)c1,0,0,0,18.0,0,0
CCC(CC)c1nnc(NC(=O)c2cccnc2SC)s1,0,0,0,0,0,0
Cc1cccc(C2(c3cccc(C)c3)CC2C(=O)Nc2ccc([N+](=O)[O-])cc2O)c1 (centres undefined),0,0,0,0,0,58
O=[N+]([O-])c1ccc2c(c1)[nH]c(=S)n2-c1ccccc1,0,0,0,0,0,0
CC(C)n1cnc2c(NCc3ccccc3)cc(N[C@H](C)CO)cc21,-,0,75,-,0,-
CC1Cc2ccccc2N1C(=O)c1cccnc1 (centres undefined),0,0,0,0,0,0
O=C(Nc1nnc(-c2ccc3c(c2)OCCO3)o1)C1CCCCC1,0,0,0,0,0,0
Cc1ccc(S(=O)(=O)N(C)c2ccc(C(=O)NCCc3ccccc3)cc2)cc1,0,0,0,0,0,0
CC12CCC(C(=O)N3CCCc4ccccc43)(OC1=O)C2(C)C (centres undefined),0,0,0,0,0,0
Cc1sc(NC(=O)c2ccc(Cl)s2)c(C(N)=O)c1C,0,0,47,0,0,0
O=c1[nH]c(=S)[nH]c2c1[C@H](C1CC1)O[C@H](CCc1ccccc1)C2,0,-,-,-,-,0
CC1(C)CC(=O)C(N=Nc2ccc(OC(F)F)cc2)=C(O)C1,0,0,56,0,0,0
Cc1nc([N+](=O)[O-])c(Sc2nc3ccc([N+](=O)[O-])cc3[nH]2)n1Cc1ccccc1,0,0,0,0,0,0
CC(C)(C)C(=O)/C=c1\s/c(=C\c2ccc(-c3ccc([N+](=O)[O-])cc3)o2)c(=O)n1CC(=O)NC(N)=O,53.1,71.3,0,0,64.4,59.5
Cc1nnc(SCCC(=O)Nc2ccc(F)cc2)s1,0,0,0,0,0,0
O=C1c2cccc3cc([N+](=O)[O-])cc(c23)C(=O)N1c1ccccc1O,0,0,43,0,0,0
COc1ccc(C2=C(Nc3ccc(C)cc3)c3ccccc3C2=O)cc1,0,0,0,0,0,0
C[C@H]1COC(=O)[C@H](Cc2ccc(F)cc2)C/C=C\C[C@H](CC(=O)N(CCO)Cc2ccccc2)C(=O)N1,0,0,0,-,0,0
O=C(CSc1ccccc1)Nc1ccc(Cl)c(S(=O)(=O)N2CCOCC2)c1,0,0,39.8,-,0,0
Cc1cc(Cl)ccc1NC(=O)CN1CCC(C(O)(c2ccccc2)c2ccccc2)CC1,55.7,0,0,0,0,0
SMILES,TAAR1 ag,OX1R antag-1,OX1R antag-2,GPR7 antag,CHO parental Ca,TAAR1 antagonist
CCOC(=O)C1CCCN(C(=S)Nc2ccc(S(=O)(=O)N3CCOCC3)cc2)C1 (centres undefined),46.3,0,0,-,0,0
CCN(CC(=O)Nc1ccc(NC(C)=O)cc1)C(=O)/C=C/c1cn(-c2ccccc2)nc1-c1cccs1,0,0,0,-,0,58.3
O=C(/C=C/c1ccc([N+](=O)[O-])cc1)OCC(=O)N1CCCC1,0,0,45,-,0,0
CCN(CC)C(=O)COc1coc(CN2CCN(c3ccccc3)CC2)cc1=O,0,0,0,0,0,0
O=C(Cc1cccs1)Nc1nnc(CCc2ccccc2)s1,0,0,0,14.4,0,0
Cc1nn(CC(=O)Nc2ccccc2)c(=O)c2ccccc12,0,0,0,0,0,0
Cc1ccc2nc3n(c(=O)c2c1)-c1cc2ccccc2cc1C(=O)NC3Cc1ccccc1 (centres undefined),0,-,-,-,-,0
